Test results as given in ChEMBL document CHEMBL1821580, “Design, synthesis and bioevaluation of novel candidate selective estrogen receptor modulators” (Eur J Med Chem, 2011).
The source made the active and inactive calls. The rule behind the calls is not given here.

What was measured:
L1210 = experiment: Cytostatic activity against mouse L1210 cells after 2 days by coulter counter assay; assay type: functional, cell-based; conditions: L1210, 48 h
In short: (§1)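 Tumor cells seeded in 96-well plates and exposed to a range of compound concentrations. Exposure was 2 days for L1210 and 3 days for Molt4/C8 and CEM. Cell number was counted on a Coulter particle counter. IC50 is the concentration inhibiting proliferation by 50%. Run in triplicate.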

MOLT-4 = experiment: Cytostatic activity against human Molt4/C8 cells after 3 days by coulter counter assay; assay type: functional, cell-based; conditions: MOLT-4, 72 h; in short: as §1
CCRF-CEM = experiment: Cytostatic activity against human CEM cells after 3 days by coulter counter assay; assay type: functional, cell-based; conditions: 72 h; in short: as §1
MCF7 = experiment: Cytotoxicity activity against human MCF7 cells by MTS assay; assay type: functional, cell-based
In short: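 MCF-7 cells in DMEM with 10% heat-inactivated FBS, seeded at 30,000 cells/well in 24-well plates. After compound treatment, viability was read by MTS assay (CellTiter 96 AQueous). Run in triplicate.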

[1] = target: T1, Estrogen receptor (Homo sapiens) (UniProt P03372); experiment: Binding affinity to estrogen receptor alpha in human MCF7 cells assessed as NR peptide-ERalpha complex formation at 25 uM by colorimetric ELISA; assay type: cell-based
T1 sequence (whole entry): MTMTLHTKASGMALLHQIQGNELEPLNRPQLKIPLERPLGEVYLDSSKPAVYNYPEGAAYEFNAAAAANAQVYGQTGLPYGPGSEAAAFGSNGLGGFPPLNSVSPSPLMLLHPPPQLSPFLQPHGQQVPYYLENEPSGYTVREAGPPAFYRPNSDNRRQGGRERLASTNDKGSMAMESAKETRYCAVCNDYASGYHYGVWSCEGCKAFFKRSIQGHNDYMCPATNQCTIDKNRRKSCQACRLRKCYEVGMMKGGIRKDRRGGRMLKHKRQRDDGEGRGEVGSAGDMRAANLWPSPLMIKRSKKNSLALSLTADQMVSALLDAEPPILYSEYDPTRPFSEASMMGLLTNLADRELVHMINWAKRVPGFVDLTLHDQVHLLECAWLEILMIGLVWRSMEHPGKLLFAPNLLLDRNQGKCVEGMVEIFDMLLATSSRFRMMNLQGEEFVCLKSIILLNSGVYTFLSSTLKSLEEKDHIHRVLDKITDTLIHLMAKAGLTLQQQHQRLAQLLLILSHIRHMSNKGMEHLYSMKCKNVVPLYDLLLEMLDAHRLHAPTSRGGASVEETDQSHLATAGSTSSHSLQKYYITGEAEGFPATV

[2] = target: T1, Estrogen receptor (Homo sapiens); experiment: Binding affinity to estrogen receptor alpha in human MCF7 cells assessed as NR peptide-ERalpha complex formation at 2.5 uM by colorimetric ELISA; assay type: cell-based

Question: `COc1ccc(C(c2c(O)ccc3ccccc23)N2CCC(O)CC2)cc1OC` (single isomer, unassigned; (-)) was tested. Which IC50 (L1210) did it give?
Answer: The IC50 was 50 µM.

Question: What about the IC50 (MOLT-4) of the same compound?
Answer: The IC50 was 18 µM.

Question: And the IC50 (CCRF-CEM)?
Answer: The IC50 was 25 µM.

Question: With `Oc1ccc2ccccc2c1C(c1ccc2c(c1)OCO2)N1CCC(O)CC1` (single isomer, unassigned; (-)) as the compound, how does the IC50 (L1210) read?
Answer: Its IC50 is 45 µM.

Question: What about the IC50 (MOLT-4) of the same compound?
Answer: Its IC50 is 44 µM.

Question: What about the IC50 (CCRF-CEM) of the same compound?
Answer: The IC50 was 37 µM.

Question: `CN(C)CCOc1ccc(C(c2c(O)ccc3ccccc23)N2CCC(O)CC2)cc1` (racemic) was tested. Which IC50 (MCF7) did it give?
Answer: Its IC50 is 22.6 µM.

Question: For `Oc1ccc2ccccc2c1C(c1ccc(F)cc1)N1CCC(O)CC1` (single isomer, unassigned; (-)), which IC50 (L1210) is on record?
Answer: Its IC50 is 44 µM.

Question: And the IC50 (MOLT-4)?
Answer: Its IC50 is 41 µM.

Question: What about the IC50 (CCRF-CEM) of the same compound?
Answer: The IC50 was 24 µM.

Question: `Oc1ccc2ccccc2c1C(c1ccccn1)N1CCC(O)CC1` (single isomer, unassigned; (+)) was tested. Which IC50 (L1210) did it give?
Answer: The IC50 was 118 µM.

Question: And the IC50 (MOLT-4)?
Answer: The IC50 was 52 µM.

Question: What about the IC50 (CCRF-CEM) of the same compound?
Answer: The IC50 was 54 µM.

Question: What does the source list for `Cc1ccc(C(c2c(O)ccc3ccccc23)N2CCC(O)CC2)cc1` (single isomer, unassigned; (-))?
Answer: IC50 (L1210): 44 µM; IC50 (MOLT-4): 39 µM; IC50 (CCRF-CEM): 29 µM

Question: Which IC50 (L1210) does the source give for `CC(=O)OC1CCN(C(c2ccc(F)cc2)c2c(O)ccc3ccccc23)CC1` (single isomer, unassigned; (+)) here?
Answer: The IC50 was 45 µM.

Question: And the IC50 (MOLT-4)?
Answer: Its IC50 is 40 µM.

Question: And the IC50 (CCRF-CEM)?
Answer: Its IC50 is 27 µM.

Question: Which IC50 (L1210) does the source give for `CC(=O)OC1CCN(C(c2ccccn2)c2c(O)ccc3ccccc23)CC1` (configuration not stated) here?
Answer: The IC50 was 92 µM.

Question: And the IC50 (MOLT-4)?
Answer: Its IC50 is 49 µM.

Question: What about the IC50 (CCRF-CEM) of the same compound?
Answer: Its IC50 is 55 µM.

Question: `CC(=O)OC1CCN(C(c2ccc3c(c2)OCO3)c2c(O)ccc3ccccc23)CC1` (configuration not stated) was tested. Which IC50 (L1210) did it give?
Answer: The IC50 was 48 µM.

Question: And the IC50 (MOLT-4)?
Answer: The IC50 was 69 µM.

Question: And the IC50 (CCRF-CEM)?
Answer: The IC50 was 51 µM.

Question: Which IC50 (L1210) does the source give for `Oc1ccc2ccccc2c1C(c1ccc(Cl)cc1)N1CCC(O)CC1` (single isomer, unassigned; (-)) here?
Answer: The IC50 was 46 µM.

Question: What about the IC50 (MOLT-4) of the same compound?
Answer: The IC50 was 33 µM.

Question: And the IC50 (CCRF-CEM)?
Answer: Its IC50 is 19 µM.

Question: How did the IC50 (L1210) turn out when `CC(=O)OC1CCN(C(c2ccc(Cl)cc2)c2c(O)ccc3ccccc23)CC1` (single isomer, unassigned; (+)) was run?
Answer: Its IC50 is 41 µM.

Question: What about the IC50 (MOLT-4) of the same compound?
Answer: Its IC50 is 35 µM.

Question: What about the IC50 (CCRF-CEM) of the same compound?
Answer: Its IC50 is 28 µM.

Question: With `CC/C(=C(\c1ccccc1)c1ccc(OCCN(C)C)cc1)c1ccccc1` [TAMOXIFEN] as the compound, how does the IC50 (MCF7) read?
Answer: The IC50 was 31 µM.

Question: How did the IC50 (L1210) turn out when `CC(=O)OC1CCN(C(c2ccncc2)c2c(O)ccc3ccccc23)CC1` (single isomer, unassigned; (-)) was run?
Answer: Its IC50 is 80 µM.

Question: And the IC50 (MOLT-4)?
Answer: Its IC50 is 59 µM.

Question: What about the IC50 (CCRF-CEM) of the same compound?
Answer: Its IC50 is 79 µM.

Question: Which IC50 (MCF7) does the source give for `CCN(CC)CCOc1ccc(C(c2c(O)ccc3ccccc23)N2CCC(O)CC2)cc1` (racemic) here?
Answer: The IC50 was 19 µM.

Question: With `Oc1ccc2ccccc2c1C(c1ccc(OCCN2CCCCC2)cc1)N1CCC(O)CC1` (racemic) as the compound, how does the IC50 (MCF7) read?
Answer: Its IC50 is 36.4 µM.

Question: How did the IC50 (L1210) turn out when `Oc1ccc2ccccc2c1C(c1ccccc1)N1CCC(O)CC1` (configuration not stated) was run?
Answer: The IC50 was 50 µM.

Question: What about the IC50 (MOLT-4) of the same compound?
Answer: The IC50 was 43 µM.

Question: And the IC50 (CCRF-CEM)?
Answer: Its IC50 is 36 µM.

Question: Which IC50 (MCF7) does the source give for `Oc1ccc2ccccc2c1C(c1ccc(OCCN2CCCC2)cc1)N1CCC(O)CC1` (racemic) here?
Answer: Its IC50 is 37.5 µM.

Question: With `CCN(CC)CCOc1ccc(Cc2c(O)ccc3ccccc23)cc1` as the compound, how does the IC50 (MCF7) read?
Answer: Its IC50 is 6.2 µM.

Question: For `Oc1ccc2ccccc2c1C(c1ccncc1)N1CCC(O)CC1` (single isomer, unassigned; (+)), which IC50 (L1210) is on record?
Answer: The IC50 was 154 µM.

Question: And the IC50 (MOLT-4)?
Answer: The IC50 was 107 µM.

Question: What about the IC50 (CCRF-CEM) of the same compound?
Answer: Its IC50 is 133 µM.

Question: For `CC(C)N(CCOc1ccc(C(c2c(O)ccc3ccccc23)N2CCC(O)CC2)cc1)C(C)C` (racemic), which IC50 (MCF7) is on record?
Answer: The IC50 was 52.3 µM.

Question: With `Oc1ccc2ccccc2c1C(c1ccc(Cl)c(Cl)c1)N1CCC(O)CC1` (configuration not stated) as the compound, how does the IC50 (L1210) read?
Answer: The IC50 was 43 µM.

Question: And the IC50 (MOLT-4)?
Answer: Its IC50 is 36 µM.

Question: What about the IC50 (CCRF-CEM) of the same compound?
Answer: Its IC50 is 17 µM.

Question: With `COc1ccc(C(c2c(O)ccc3ccccc23)N2CCC(OC(C)=O)CC2)cc1OC` (single isomer, unassigned; (+)) as the compound, how does the IC50 (L1210) read?
Answer: The IC50 was 48 µM.

Question: What about the IC50 (MOLT-4) of the same compound?
Answer: The IC50 was 12 µM.

Question: What about the IC50 (CCRF-CEM) of the same compound?
Answer: The IC50 was 24 µM.

Question: What does the source list for `CC(=O)OC1CCN(C(c2ccc(Cl)c(Cl)c2)c2c(O)ccc3ccccc23)CC1` (single isomer, unassigned; (+))?
Answer: IC50 (L1210): 31 µM; IC50 (MOLT-4): 34 µM; IC50 (CCRF-CEM): 15 µM

Question: How did the IC50 (L1210) turn out when `COc1ccc(C(c2c(O)ccc3ccccc23)N2CCC(OC(C)=O)CC2)cc1` (single isomer, unassigned; (+)) was run?
Answer: Its IC50 is 43 µM.

Question: What about the IC50 (MOLT-4) of the same compound?
Answer: Its IC50 is 42 µM.

Question: What about the IC50 (CCRF-CEM) of the same compound?
Answer: The IC50 was 22 µM.

Question: How did the IC50 (MCF7) turn out when `CN(C)CCOc1ccc(Cc2c(O)ccc3ccccc23)cc1` was run?
Answer: The IC50 was 10.2 µM.

Question: How did the IC50 (MCF7) turn out when `Oc1ccc2ccccc2c1Cc1ccc(OCCN2CCOCC2)cc1` was run?
Answer: The IC50 was greater than 25 µM.

Question: Which IC50 (MCF7) does the source give for `CC(C)N(CCOc1ccc(Cc2c(O)ccc3ccccc23)cc1)C(C)C` here?
Answer: Its IC50 is 7.54 µM.

Question: Which IC50 (MCF7) does the source give for `Oc1ccc2ccccc2c1C(c1ccc(OCCN2CCOCC2)cc1)N1CCC(O)CC1` (racemic) here?
Answer: Its IC50 is 424 µM.

Question: With `COc1ccc(C(c2c(O)ccc3ccccc23)N2CCC(O)CC2)cc1` (configuration not stated) as the compound, how does the IC50 (L1210) read?
Answer: The IC50 was 42 µM.

Question: And the IC50 (MOLT-4)?
Answer: The IC50 was 35 µM.

Question: What about the IC50 (CCRF-CEM) of the same compound?
Answer: Its IC50 is 14 µM.

Question: For `Oc1ccc2ccccc2c1Cc1ccc(OCCN2CCCCC2)cc1`, which IC50 (MCF7) is on record?
Answer: Its IC50 is 6.82 µM.

Question: For `CC1CCN(CCOc2ccc(Cc3c(O)ccc4ccccc34)cc2)CC1`, which IC50 (MCF7) is on record?
Answer: Its IC50 is 4.38 µM.

Question: And the Activity [1]?
Answer: The Activity was “Active”.

Question: What about the Activity [2] of the same compound?
Answer: The Activity was “Active”.

Question: For `CC(=O)OC1CCN(C(c2ccc(C)cc2)c2c(O)ccc3ccccc23)CC1` (single isomer, unassigned; (+)), which IC50 (L1210) is on record?
Answer: Its IC50 is 45 µM.

Question: And the IC50 (MOLT-4)?
Answer: The IC50 was 47 µM.

Question: What about the IC50 (CCRF-CEM) of the same compound?
Answer: The IC50 was 35 µM.

Question: With `Oc1ccc2ccccc2c1Cc1ccc(OCCN2CCCCCC2)cc1` as the compound, how does the IC50 (MCF7) read?
Answer: Its IC50 is 6.21 µM.

Question: Which IC50 (MCF7) does the source give for `Oc1ccc2ccccc2c1Cc1ccc(OCCN2CCCC2)cc1` here?
Answer: Its IC50 is 6.71 µM.

Question: For `CC(=O)OC1CCN(C(c2ccccc2)c2c(O)ccc3ccccc23)CC1` (single isomer, unassigned; (+)), which IC50 (L1210) is on record?
Answer: The IC50 was 58 µM.

Question: And the IC50 (MOLT-4)?
Answer: The IC50 was 38 µM.

Question: What about the IC50 (CCRF-CEM) of the same compound?
Answer: The IC50 was 31 µM.
